Test [1] relates to Nadsonia fulvescens. Nature of the test: Antifungal activity against Nadsonia fulvescens ATCC 24236 upto 100 ug/mL after 24 hrs by microtiter plate assay. The test is classed as functional, organism-based. Put shortly:
(§1)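 Broth microdilution in microtiter plates, following an earlier published method. Each test fungus was inoculated at 1×10^5 spores/mL. Plates were incubated for 24 h at 27 °C, and antifungal activity was then scored.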

Test [2] deals with Eremothecium coryli. Nature of the test: Antifungal activity against Nematospora coryli ATCC 10647 upto 100 ug/mL after 24 hrs by microtiter plate assay. The test is classed as functional, organism-based. Put shortly: as §1
The subject of test [3] is Fusarium oxysporum. Nature of the test: Antifungal activity against Fusarium oxysporum CBS 149.25 upto 100 ug/mL after 24 hrs by microtiter plate assay. In kind it is functional, organism-based. The procedure, abridged: as §1
Test [4] relates to Paecilomyces variotii. Nature of the test: Antifungal activity against Paecilomyces variotii ETH 114646 upto 100 ug/mL after 24 hrs by microtiter plate assay. In kind it is functional, organism-based. The procedure, abridged: as §1
Test [5] concerns Rhodotorula glutinis. Nature of the test: Antifungal activity against Rhodotorula glutinis ATCC 26085 upto 100 ug/mL after 24 hrs by microtiter plate assay. In kind it is functional, organism-based. The procedure, abridged: as §1
For test [6], the system named is Nadsonia fulvescens. Nature of the test: Antifungal activity against Nadsonia fulvescens ATCC 24236 after 24 hrs by microtiter plate assay. The test is classed as functional. The following applies: ATCC 24236, 24 h. Put shortly: as §1
The test system of test [7] is Eremothecium coryli. In words: Antifungal activity against Nematospora coryli ATCC 10647 after 24 hrs by microtiter plate assay. The following applies: ATCC 10647, 24 h. In kind it is functional. The procedure, abridged:
as §1

For test [8], the system named is Paecilomyces variotii. Nature of the test: Antifungal activity against Paecilomyces variotii ETH 114646 after 24 hrs by microtiter plate assay. In kind it is functional. Put shortly: as §1
Test [9] has as its system Rhodotorula glutinis. Nature of the test: Antifungal activity against Rhodotorula glutinis ATCC 26085 after 24 hrs by microtiter plate assay. The test is classed as functional. The following applies: ATCC 26085, 24 h. The procedure, abridged:
as §1

Test [10] deals with HeLa. In words: Cytotoxicity against human HeLa S3 cells by Giemsa staining. The test is classed as functional.
In test [11] the test system is L1210. Nature of the test: Cytotoxicity against mouse L1210 cells by Giemsa staining. In kind it is functional.
The test system of test [12] is HL-60. Nature of the test: Cytotoxicity against human HL60 cells by Giemsa staining. In kind it is functional.

Values after ≈ are worked out from the molar mass of the structure shown. Active and inactive are the calls of the source. The rule behind the calls is not given here.

Take `CCCCC(/C=C(C)/C=C/C=C/C(=O)N1CCCC1CO)OC` (configuration not stated): the outcome in [1], in [2], in test [3], in test [4] and in [5] was inactive.
As usually defined, the MIC is the lowest concentration found to suppress growth. A higher MIC goes with a less susceptible organism. Consider `CCCC[C@@H](O)/C=C(C)/C=C/C=C/C(=O)N1CCCC1=O` [PECILOCIN], for which the MIC in test [6], in test [7], in test [8] and in [9] was 1 µg/mL (≈ 3.43 µM) throughout.
The IC90 is the concentration at which the effect reaches the 90% level. High values mean a need for much substance, low ones an effect from little substance. For `CCCCC(O)/C=C(C)/C=C/C=C/C(=O)N1CCCC1CO` (configuration not stated) [VIRIDITIN], the IC90 in test [10], in [11] and in test [12] was 25 µg/mL (≈ 81.3 µM) each time. The result in [1], in test [2], in [3], in test [4] and in test [5] was inactive.

The record behind these values is ChEMBL document CHEMBL1142645, “New variotin analogues from Aspergillus viridi-nutans” (2000).
